Bioassay records deposited in PubChem by several laboratories.
Mdm2 ligase inh – inhibitors of human Mdm2 E3 ubiquitin ligase; Q00987; cell-based MDM2 ubiquitination luciferase reporter, 2 h; 0 = plate control, 100 = twice control, blank-subtracted; signal enhancement, % at 5 µM; 210,000 tested, 0.11% active; AID 1230;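 active = signal enhancement of 30% or more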;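 also: luminescence tracks abundance of the self-degrading MDM2-luciferase fusion protein; higher signal means inhibition of MDM2 E3 ligase activity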
Target sequence (Q00987 whole entry, looked up, the tested form may be a part): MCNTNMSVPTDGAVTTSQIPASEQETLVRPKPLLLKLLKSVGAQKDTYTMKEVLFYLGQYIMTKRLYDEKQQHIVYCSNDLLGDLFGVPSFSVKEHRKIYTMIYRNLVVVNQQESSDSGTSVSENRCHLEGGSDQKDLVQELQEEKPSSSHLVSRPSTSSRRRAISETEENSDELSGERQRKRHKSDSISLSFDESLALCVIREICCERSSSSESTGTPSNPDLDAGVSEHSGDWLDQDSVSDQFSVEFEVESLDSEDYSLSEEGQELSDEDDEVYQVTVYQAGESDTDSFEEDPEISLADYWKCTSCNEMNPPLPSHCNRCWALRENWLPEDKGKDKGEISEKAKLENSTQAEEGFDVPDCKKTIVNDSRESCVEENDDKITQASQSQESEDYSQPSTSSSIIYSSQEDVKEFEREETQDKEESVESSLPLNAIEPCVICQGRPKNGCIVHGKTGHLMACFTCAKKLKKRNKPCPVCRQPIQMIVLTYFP
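Material: Stable MDM2–luciferase fusion reporter cells | Amount: 2000 cells seeded into each well | Dosing: One concentration, 5 µM, with 0.2% DMSO | Incubation: 4 h cell settling then 2 h compound exposure, 37 °C | Measured by: Luciferase luminescence | Read-out basis: % enhancement relative to plate controls after blank subtraction | Benchmarks: Control and blank well means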
APP 5'UTR act – activates APP 5'UTR luciferase reporter; SH-SY5Y APP 5'UTR luciferase reporter, luminescence; zero percent = DMSO vehicle wells; 190,000 tested, 1% active; AID 1276; activation, % at 2 µM;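 active = activation above a set limit, based on mean plus 3 SD of controls, cut at about 140% in these data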
AHR activator – human AHR activation; 320,000 tested, 2.5% active; activation, % at 5 µM; AHR-responsive luciferase reporter cells, luminescence; P35869; in the data active = activation above about 47%;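 also: 0% = vehicle wells and 100% = reference agonist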
NF-kB expr up – NF-kB expression increase, human neuronal cells; NF-kB reporter expression; stronger effect = higher value; fold change at 12.5 µM; 190,000 tested, 1.6% active; in the data active = fold change above about 3.3
PERK inhibitor – blocks human PERK kinase; Q9NZJ5; CHO PERK-DD fusion, SEAP luminescence translation reporter; inhibition, % at 5.6 µM; 220,000 tested, 0.17% active; AID 1416;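 active = inhibition above the mean inhibition of all tested compounds plus 3 SD, set separately per screening campaign, cut at about 2.9% in these data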;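 also: PERK kinase domain activated by AP20187 dimerizer at 100 nM; 0% = DMSO with dimerizer and 100% = rapamycin at 8.4 µM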
STAT1 act – increases IFN-gamma driven STAT1 reporter signal; activation (% of control), % at 5.5 µM; 200,000 tested, 2.6% active; NIH 3T3 STAT1-luciferase reporter, luminescence; 100% = IFN-gamma alone, no compound;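 active = activation above the screen-wide mean activation plus 3 SD, cut at about 130% in these data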;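 also: raw ratio to IFN-gamma control signal so 100% means no change and 0% no light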
AHR act cf – human AHR activation, confirmation | shares compounds with AHR activator | human cells, AHR-responsive luciferase reporter, luminescence | activation, % at 9 µM | 2,300 tested, 87% active | AID 2845; in the data active = activation above about 49%;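 also: HepG2 hepatoma cells carrying a DRE-driven firefly luciferase reporter; 0% = vehicle wells and 100% = reference agonist wells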
PXR counter – activates human PXR in AHR activator counter-screen. activation, % at 11.6 µM. shares compounds with AHR activator. AID 434939. 2,300 tested, 88% active. cell-based PXR reporter, luciferase luminescence; in the data active = activation above about 11%;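 also: human hepatoma DPX-2 cells expressing full-length human PXR; 0% = DMSO and 100% = reference agonist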
The depositor's hits bear a star; · = no result given. In the library only some 4.5% were active in any assay of this set; here they are far more common.

SMILES	Mdm2 ligase inh	APP 5'UTR act	AHR activator	NF-kB expr up	PERK inhibitor	STAT1 act	AHR act cf	PXR counter
CC1CCCC(C)N1/N=C/C=C/c1ccccc1[N+](=O)[O-] (stereo unspecified)	-15	14	84*	1.5	1	120	109*	67*
CCc1c(C)nc2ccc(Br)cc2c1Cl	7	2	1	1.5	2	107	·	·
COc1ccccc1NC(=O)c1ccc2c(c1)OCO2	·	·	129*	·	·	·	105*	28*
C/C(N)=C(/C#N)C(=O)COC(=O)c1ccc(OCC2CCCO2)cc1 (stereo unspecified)	·	·	0	·	·	·	·	·
COc1cccc(NC(=O)COC(=O)c2ccc(C)c(S(=O)(=O)N3CCCCC3)c2)c1	·	·	0	·	·	·	·	·
O=C(c1cc(Cl)ccc1O)N1CCN(S(=O)(=O)c2cccs2)CC1	·	·	2	·	·	·	·	·
Cn1nc(-c2ccc(Cl)cc2)c2cc(C(=O)N3CCN(c4ccccc4)CC3)sc21	-23	10	101*	0.74	-1	93	74*	34*
Nc1[nH]ncc1C(=O)Nc1cccc(C(F)(F)F)c1	-11	4	91*	1	0	101	50*	·
Cn1c(SCC(=O)NCc2ccc(F)cc2)nc2c([nH]c3ccccc32)c1=O	-16	4	126*	0.84	0	84	97*	90*
O=C(NCCSC1CCCCC1)c1ccccc1	-8	16	9	1	0	127	·	·
COCCN(CCOC)c1nc(-c2ccc(Cl)cc2)nc2ccccc12	·	·	118*	·	·	·	83*	70*
COc1cc2c(cc1NC(=O)c1ccc3c(c1)OCO3)oc1ccccc12	-8	24	99*	2.7	1	121	119*	24*
CC(=O)c1cnc2cc(C)nn2c1C	-11	-1	2	1	1	112	·	·
Cc1ccc(C)c(NC(=O)c2nc(Cl)ccc2Cl)c1	-4	16	81*	1.2	0	102	106*	112*
S=c1nc2ccccc2c2nc(-c3ccccc3Br)[nH]n12	·	·	123*	·	·	·	130*	38*
Nc1nc2ccc(C(=O)Nc3ccccc3)cc2s1	-17	88	100*	2.6	0	148*	137*	48*
O=C(Nc1ccc2c(c1)OCO2)c1cccc(S(=O)(=O)N2CCOCC2)c1	·	·	112*	·	·	·	91*	36*
NC(=O)C1(N2CCCCC2)CCN(C(=S)Nc2ccc(F)c(Cl)c2)CC1	-4	5	5	0.94	2	99	·	·
C=CCn1c(=O)c(C(=O)NC2CC2)c(O)c2cc(OC)c(OC)cc21	·	·	102*	·	·	·	44	30*
COc1cccc(Nc2ccc(-n3ccnc3)nn2)c1	-6	7	81*	1.1	1	109	79*	16*
O=C(Nc1ccc(Cl)cc1)[C@@H]1[C@@H]2C(=O)N(c3ccc(Cl)cc3)C(=O)[C@@H]2[C@H]2C=CC=NN21	-20	-20	98*	1.2	-2	96	63*	13*
O=[N+]([O-])c1ccc(NCCCNS(=O)(=O)c2ccccc2)cc1	-4	-1	2	0.96	2	91	·	·
Cc1nc(SCC(=O)N(C)Cc2ccco2)c2c(C)c(C)sc2n1	-20	7	92*	0.77	-2	78	55*	182*
Cc1ccc(N(Cc2cc3ccccc3[nH]c2=O)C(=O)c2cccs2)cc1C	5	·	0	·	-2	·	·	·
CCN(C(=O)c1cc2c(s1)-c1ccccc1S(=O)(=O)C2)c1cc(OC)ccc1OC	·	·	0	·	·	·	·	·
SMILES	Mdm2 ligase inh	APP 5'UTR act	AHR activator	NF-kB expr up	PERK inhibitor	STAT1 act	AHR act cf	PXR counter
C=CCSc1n[nH]c(-c2ccc(OCCCC)cc2)n1	-12	47	14	2	0	127	·	·
CCc1cccc(C)c1NC(=O)CN1C(=O)NC(CCc2ccccc2)C1=O (stereo unspecified)	·	·	1	·	·	·	·	·
COc1ccc(/C=C/C(=O)c2ccc[nH]2)c(OC)c1OC	-2	36	25	1.8	-1	114	·	·
CCOC(=O)CN(C#N)c1nc(N(C)C)nc(N(C)C)n1	-4	5	5	1.3	0	99	·	·
COc1cccc(NC(=S)NC(=O)/C=C/c2ccco2)c1	·	·	45	·	·	·	·	·
CC1CC(C)CN(CCCNC(=O)c2ccc3c(c2)N(Cc2ccccc2)C(=O)c2ccccc2S3=O)C1 (stereo unspecified)	·	·	-2	·	·	·	·	·
Cc1noc(C)c1NC(=O)Nc1cccc2c1O[C@H](CN(C)C(=O)NC1CCCCC1)[C@@H](C)CN([C@H](C)CO)C2=O	·	·	-1	·	·	·	·	·
Cn1c(=O)[nH]c(=O)c2[nH]c(N(Cc3ccccc3)Cc3ccccc3)nc21	-5	-21	8	0.6	-1	87	·	·
CC(=O)Nc1ccc(S(=O)(=O)Oc2ccccc2N2C(=O)C3C4CCC(C4)C3C2=O)cc1 (stereo unspecified)	·	·	9	·	·	·	·	·
Cc1cccc(Nc2ncnc3nc[nH]c23)c1	-28	14	13	1.7	2	109	·	·
COCc1cc(C)nc(OCC(=O)N/N=C/c2ccc(-c3cc([N+](=O)[O-])ccc3C)o2)c1C#N	5	14	7	1.2	2	105	·	·
CCOc1cc(-c2nc(-c3ccc(C)nc3OCC)no2)cc(OCC)c1OCC	0	17	3	1.2	1	99	·	·
CC(=O)c1c(C)[nH]c(C(=O)Nc2nccs2)c1C	-14	58	133*	2.6	1	133*	74*	36*
CC(Cc1cccnc1)NC(=O)c1cc(COc2ccc(F)cc2Cl)on1 (stereo unspecified)	·	·	19	·	·	·	·	·
N#CC1=C(N)Oc2n[nH]c(-c3ccc(F)cc3)c2C1c1cccc(OC(=O)N2CCOCC2)c1 (stereo unspecified)	-9	4	106*	0.71	1	101	115*	32*
COc1cc(-n2c(=O)c3ccccc3n(CC(=O)c3ccc(F)cc3)c2=O)cc(OC)c1OC	-6	1	0	3.1	1	97	·	·
CCC(C)c1ccccc1NC(=O)c1[nH]c(C)c(C(C)=O)c1C (stereo unspecified)	·	·	29	·	·	·	·	·
COc1ccccc1CNC(=O)CN1C(=O)NC2(CCCc3sccc32)C1=O (stereo unspecified)	·	·	0	·	·	·	·	·
COc1cc(C(C)=O)ccc1OCC(=O)Nc1cc(C)on1	·	·	0	·	·	·	·	·
Cc1ccc(C(=O)Nc2ccc3c(c2)OCO3)cc1NC(=O)c1ccco1	-6	44	122*	2	0	111	86*	33*
Nc1ccccc1C#Cc1ccc2[nH]ccc2c1	·	·	94*	·	·	·	120*	24*
